This is an account of results in ChEMBL document CHEMBL4138082 (Eur J Med Chem, 2017).

One data set relates to PC-3. Put plainly: Antiproliferative activity against human PC3 cells after 72 hrs by MTT assay. It is filed as functional, cell-based. To be noted: PC-3, 72 h. The procedure, abridged: (§1)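 MTT assay. Cells were seeded and grown 24 h at 37 °C in 5% CO2, then exposed to compound or left untreated for 72 h. MTT (5 mg/mL stock) was added for 4 h and the formazan dissolved in DMSO. OD was read at 570 nm. IC50 is the concentration giving 50% growth inhibition, reported as mean ± SD of three independent experiments. Vehicle reference was 0.1% DMSO.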
A general note: Formazan colour is commonly taken as a measure of viable cells.

The next data set concerns HT-29. Put plainly: Antiproliferative activity against human HT-29 cells after 72 hrs by MTT assay. To be noted: HT-29, 72 h. It is filed as functional, cell-based. The procedure, abridged:
as §1

A further data set has as its system L02. Put plainly: Cytotoxicity against human L02 cells assessed as reduction in cell viability after 72 hrs by MTT assay. It is filed as cell-based. To be noted: L02, 72 h. The procedure, abridged: as §1
In the next data set the test system is HepG2. Put plainly: Antiproliferative activity against human HepG2 cells after 72 hrs by MTT assay. It is filed as functional, cell-based. To be noted: HepG2, 72 h. The procedure, abridged: as §1
The nature of data set [1]: Selectivity index, ratio of IC50 for human L02 cells to IC50 for human HepG2 cells. The data set is classed as toxicity. To be noted: L02 cells and HepG2 cells, read-out: Ratio IC50. The procedure, abridged:
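MTT assay: cells grown 24 h at 37 °C, 5% CO2, then exposed 72 h; MTT (5 mg/mL) added for 4 h, formazan dissolved in DMSO, OD read at 570 nm. Vehicle 0.1% DMSO. Three independent experiments.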

The nature of data set [2]: Drug metabolism in human HepG2 cells assessed as NO release by measuring nitrite formation at 100 uM after 1 hr by Griess assay. The data set is classed as ADME, cell-based. To be noted: hepg2, 1 h. The procedure, abridged: (§2)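 HepG-2 or L-02 cells were exposed to 100 µM of each compound for 60 min and then harvested. Lysates were mixed with Griess reagent for 10 min at 37 °C and absorbance was read at 550 nm. NO release is expressed as nitrite, reported as mean ± SD of three independent experiments.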
(In general: Nitrite, measured by Griess reagent, commonly stands in for NO production.)

The nature of data set [3]: Drug metabolism in human L02 cells assessed as NO release by measuring nitrite formation at 100 uM after 1 hr by Griess assay. It is filed as ADME, cell-based. To be noted: l02, 1 h. The procedure, abridged: as §2

`O=C(O)c1ccccc1C(=O)OCCOc1no[n+]([O-])c1S(=O)(=O)c1ccccc1`: the IC50 (in general, the concentration that inhibits the measured activity by half) with PC-3 is 9900 nM; in the data set with HT-29, > 10000 nM; in the data set on L02, 37 µM; in the data set on HepG2 it was > 10000 nM.

Take `C[C@H]1CCC/C=C/[C@@H]2C[C@H](OC(=O)c3ccccc3C(=O)OCCCOc3no[n+]([O-])c3S(=O)(=O)c3ccccc3)C[C@H]2[C@H](O)/C=C/C(=O)O1`: the IC50 with PC-3 worked out at 95 nM; with HT-29, 300 nM; with L02 it was 5.4 µM; with HepG2, 620 nM. Moreover, the selectivity ratio in data set [1] amounted to 9.

On to `O=C(O)CCCC(=O)OCCCOc1no[n+]([O-])c1S(=O)(=O)c1ccccc1`, for which the IC50 with PC-3 is 3300 nM; in the data set with HT-29, > 10000 nM; in the data set with L02, 35 µM; with HepG2 it was > 10000 nM.

As to `C[C@H]1CCC/C=C/[C@@H]2C[C@H](OC(=O)c3ccccc3C(=O)OCCOc3no[n+]([O-])c3S(=O)(=O)c3ccccc3)C[C@H]2[C@H](O)/C=C/C(=O)O1`, the IC50 worked out at 64 nM with PC-3, 280 nM in the data set on HT-29, 5.9 µM in the data set with L02 and 540 nM in the data set on HepG2. Also, the selectivity ratio in data set [1] is 11.

In the case of `C[C@H]1CCC/C=C/[C@@H]2C[C@H](OC(=O)CCC(=O)OCCCOc3no[n+]([O-])c3S(=O)(=O)c3ccccc3)C[C@H]2[C@H](O)/C=C/C(=O)O1`, the IC50 in the data set on PC-3 is 730 nM; in the data set on HT-29 it was 910 nM; in the data set with L02, 7.8 µM; with HepG2, 1300 nM. In addition, the selectivity ratio in data set [1] is 6.

For the molecule `C[C@H]1CCC/C=C/[C@@H]2C[C@H](O)C[C@H]2[C@H](OC(=O)CCCC(=O)OCCCOc2no[n+]([O-])c2S(=O)(=O)c2ccccc2)/C=C/C(=O)O1`, the IC50 with PC-3 stood at 95 nM; in the data set on HT-29, 5700 nM; in the data set on L02 it was 6.7 µM; with HepG2, 1800 nM. In data set [1], the selectivity ratio was determined as 4.

For the molecule `C[C@H]1CCC/C=C/[C@@H]2C[C@H](OC(=O)CCCC(=O)OCCCOc3no[n+]([O-])c3S(=O)(=O)c3ccccc3)C[C@H]2[C@H](O)/C=C/C(=O)O1`, the IC50 with PC-3 stood at 160 nM; in the data set on HT-29, 1600 nM; with L02 it was 6.7 µM; in the data set on HepG2, 750 nM. Besides, in data set [1], the selectivity ratio amounted to 9.

For the molecule `O=C(O)CCC(=O)OCCOc1no[n+]([O-])c1S(=O)(=O)c1ccccc1`, the IC50 was 3800 nM with PC-3, > 10000 nM with HT-29, 36 µM with L02 and > 10000 nM in the data set with HepG2.

`O=c1[nH]cc(F)c(=O)[nH]1` [FLUOROURACIL] displayed an IC50 with HT-29 of 4900 nM.

For the molecule `C[C@H]1CCC/C=C/[C@@H]2C[C@H](OC(=O)c3ccccc3C(=O)OCCOc3no[n+]([O-])c3S(=O)(=O)c3ccccc3)C[C@H]2[C@H](OC(=O)c2ccccc2C(=O)OCCOc2no[n+]([O-])c2S(=O)(=O)c2ccccc2)/C=C/C(=O)O1`, the IC50 with PC-3 was 130 nM; with HT-29, 230 nM; in the data set with L02, 6.2 µM; in the data set on HepG2, 550 nM. In data set [1], the selectivity ratio stood at 11. Moreover, the Drug metabolism in data set [2] is 89.3 µM; in data set [3], 20.6 µM.

As to `O=C(O)CCC(=O)OCCCOc1no[n+]([O-])c1S(=O)(=O)c1ccccc1`, the IC50 is > 10000 nM in the data set with PC-3, > 10000 nM in the data set on HT-29, 29 µM in the data set with L02 and 6400 nM in the data set with HepG2. The selectivity ratio in data set [1] was 5.

As for `C[C@H]1CCC/C=C/[C@@H]2C[C@H](OC(=O)c3ccccc3C(=O)OCCCOc3no[n+]([O-])c3S(=O)(=O)c3ccccc3)C[C@H]2[C@H](OC(=O)c2ccccc2C(=O)OCCCOc2no[n+]([O-])c2S(=O)(=O)c2ccccc2)/C=C/C(=O)O1`, the IC50 in the data set on PC-3 was found to be 1300 nM; in the data set on HT-29, 4400 nM; with L02 it was 9.8 µM; in the data set with HepG2, 4000 nM. Also, in data set [1], the selectivity ratio was 2.

Turning to `O=C(O)CCCC(=O)OCCOc1no[n+]([O-])c1S(=O)(=O)c1ccccc1`, the IC50 is 5100 nM in the data set on PC-3, > 10000 nM in the data set on HT-29, 32 µM in the data set with L02 and 4000 nM with HepG2. In data set [1], the selectivity ratio is 8.

Take `C[C@H]1CCC/C=C/[C@@H]2C[C@H](O)C[C@H]2[C@H](OC(=O)c2ccccc2C(=O)OCCOc2no[n+]([O-])c2S(=O)(=O)c2ccccc2)/C=C/C(=O)O1`: the IC50 is 110 nM with PC-3, 400 nM with HT-29, 5.7 µM in the data set on L02 and 820 nM in the data set with HepG2. Moreover, the selectivity ratio in data set [1] came to 7.

Turning to `C[C@H]1CCC/C=C/[C@@H]2C[C@H](O)C[C@H]2[C@H](OC(=O)CCC(=O)OCCCOc2no[n+]([O-])c2S(=O)(=O)c2ccccc2)/C=C/C(=O)O1`, the IC50 with PC-3 amounted to 250 nM; in the data set with HT-29, 790 nM; with L02, 6.9 µM; in the data set on HepG2, 730 nM. Also, the selectivity ratio in data set [1] amounted to 9.

For `C[C@H]1CCC/C=C/[C@@H]2C[C@H](O)C[C@H]2[C@H](OC(=O)CCCC(=O)OCCOc2no[n+]([O-])c2S(=O)(=O)c2ccccc2)/C=C/C(=O)O1`, the IC50 in the data set on PC-3 was 46 nM; with HT-29, 280 nM; with L02, 5.1 µM; in the data set on HepG2, 410 nM. For the same molecule, the selectivity ratio in data set [1] came out at 12. Moreover, the results for the Drug metabolism in data set [2] and in data set [3] were 68.5 µM and 13.9 µM, respectively.

In the case of `C[C@H]1CCC/C=C/[C@@H]2C[C@H](OC(=O)CCC(=O)O)C[C@H]2[C@H](O)/C=C/C(=O)O1`, the IC50 in the data set with PC-3 came to 1600 nM; with HT-29, 6300 nM; in the data set with L02 it was 9.5 µM; in the data set with HepG2 it was 1600 nM. In addition, in data set [1], the selectivity ratio was found to be 6.

For `C[C@H]1CCC/C=C/[C@@H]2C[C@H](O)C[C@H]2[C@H](O)/C=C/C(=O)O1` [BREFELDIN A], the IC50 in the data set on PC-3 was 68 nM; in the data set with HT-29 it was 160 nM; in the data set with L02, < 0.0004 µM; in the data set with HepG2, 350 nM.

As for `O=C(O)c1ccccc1C(=O)OCCCOc1no[n+]([O-])c1S(=O)(=O)c1ccccc1`, the IC50 in the data set on PC-3 is 4900 nM; with HT-29 it was > 10000 nM; with L02 it was 40 µM; with HepG2 it was > 10000 nM.

Turning to `C[C@H]1CCC/C=C/[C@@H]2C[C@H](OC(=O)CCC(=O)OCCOc3no[n+]([O-])c3S(=O)(=O)c3ccccc3)C[C@H]2[C@H](OC(=O)CCC(=O)OCCOc2no[n+]([O-])c2S(=O)(=O)c2ccccc2)/C=C/C(=O)O1`, the IC50 in the data set on PC-3 was 56 nM; with HT-29 it was 220 nM; with L02 it was 5.9 µM; with HepG2, 510 nM. For the same molecule, the selectivity ratio in data set [1] came to 12. In addition, the Drug metabolism in data set [2] amounted to 98.4 µM; in data set [3] it was 19.5 µM.

Regarding `C[C@H]1CCC/C=C/[C@@H]2C[C@H](O)C[C@H]2[C@H](OC(=O)c2ccccc2C(=O)OCCCOc2no[n+]([O-])c2S(=O)(=O)c2ccccc2)/C=C/C(=O)O1`, the IC50 with PC-3 was found to be 150 nM; in the data set with HT-29 it was 860 nM; in the data set on L02, 5.9 µM; in the data set with HepG2, 620 nM. In addition, in data set [1], the selectivity ratio was found to be 10.

As for `C[C@H]1CCC/C=C/[C@@H]2C[C@H](OC(=O)CCCC(=O)OCCOc3no[n+]([O-])c3S(=O)(=O)c3ccccc3)C[C@H]2[C@H](O)/C=C/C(=O)O1`, the IC50 in the data set on PC-3 turned out to be 59 nM; in the data set on HT-29 it was 180 nM; in the data set on L02, 5.1 µM; with HepG2, 820 nM. Besides, in data set [1], the selectivity ratio came to 6. For the same molecule, the Drug metabolism in data set [2] amounted to 65.2 µM; in data set [3], 14.6 µM.

Turning to `C[C@H]1CCC/C=C/[C@@H]2C[C@H](OC(=O)CCC(=O)OCCOc3no[n+]([O-])c3S(=O)(=O)c3ccccc3)C[C@H]2[C@H](O)/C=C/C(=O)O1`, the IC50 in the data set with PC-3 came out at 140 nM; with HT-29, 460 nM; with L02, 5.2 µM; in the data set with HepG2, 910 nM. Further, in data set [1], the selectivity ratio was determined as 6.

Consider `C[C@H]1CCC/C=C/[C@@H]2C[C@H](OC(=O)CCC(=O)OCCCOc3no[n+]([O-])c3S(=O)(=O)c3ccccc3)C[C@H]2[C@H](OC(=O)CCC(=O)OCCCOc2no[n+]([O-])c2S(=O)(=O)c2ccccc2)/C=C/C(=O)O1`, for which the IC50 in the data set with PC-3 was determined as 120 nM; in the data set with HT-29, 1200 nM; in the data set on L02, 7.2 µM; with HepG2, 840 nM. Besides, the selectivity ratio in data set [1] worked out at 9.

As for `C[C@H]1CCC/C=C/[C@@H]2C[C@H](O)C[C@H]2[C@H](OC(=O)CCC(=O)OCCOc2no[n+]([O-])c2S(=O)(=O)c2ccccc2)/C=C/C(=O)O1`, the IC50 with PC-3 stood at 120 nM; in the data set with HT-29, 230 nM; in the data set on L02, 5 µM; with HepG2 it was 510 nM. Besides, the selectivity ratio in data set [1] was 10.
